Measured values gathered from unrelated publications.
Compare with care: the assays were run in different laboratories.
Target: Myotonin-protein kinase (DMPK, Homo sapiens, UniProt Q09013)
Residues used in one study (Q09013 1-629): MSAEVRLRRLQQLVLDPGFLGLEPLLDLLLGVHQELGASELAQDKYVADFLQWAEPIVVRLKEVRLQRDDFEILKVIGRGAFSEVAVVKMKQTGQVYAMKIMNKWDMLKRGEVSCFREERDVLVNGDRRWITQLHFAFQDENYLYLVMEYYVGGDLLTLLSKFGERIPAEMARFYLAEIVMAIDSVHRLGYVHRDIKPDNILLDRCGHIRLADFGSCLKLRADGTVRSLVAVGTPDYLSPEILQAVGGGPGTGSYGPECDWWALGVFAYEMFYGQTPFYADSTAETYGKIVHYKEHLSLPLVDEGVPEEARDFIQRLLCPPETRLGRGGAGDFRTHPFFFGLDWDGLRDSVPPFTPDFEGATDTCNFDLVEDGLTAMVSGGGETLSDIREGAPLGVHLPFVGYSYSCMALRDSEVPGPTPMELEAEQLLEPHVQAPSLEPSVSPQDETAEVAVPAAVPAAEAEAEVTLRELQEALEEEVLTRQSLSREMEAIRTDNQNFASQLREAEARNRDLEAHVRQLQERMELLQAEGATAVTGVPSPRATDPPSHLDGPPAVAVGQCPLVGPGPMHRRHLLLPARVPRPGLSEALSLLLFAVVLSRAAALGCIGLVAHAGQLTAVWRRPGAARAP

Structure (SMILES)	assay	conditions	measurement	result
Cn1cncc1[C@](O)(COc1ccc(C#N)cc1-c1ccc(OC(F)(F)F)cc1)c1ccc(C#N)cc1	cell-free assay, competition with immobilised ligand	1 µM	remaining binding	98%
Cn1cc(-c2cc(F)cc(N3CCn4c(cc5c4CCCC5)C3=O)c2CO)cc(Nc2ccc(N3CCN(C4COC4)CC3)cn2)c1=O	enzyme activity, inhibitor	0.1 µM	inhibition	-7%
COc1ncccc1-c1cnn2ccc(N3CCN(C(=O)OC(C)C)CC3)nc12	binding, competition with immobilised ligand	1 µM	remaining binding	98%
C#Cc1n[nH]c2c(-c3cn([C@@H](C)c4ccccn4)c(=O)[nH]c3=O)cc(F)cc12	enzyme activity, inhibitor	0.1 µM	inhibition	3.2%
Cc1nn(C)cc1-c1nc2c(N3CCN(Cc4ccc(Cl)cc4)CC3)c(Cl)cnc2[nH]1	binding, competition with immobilised ligand	1 µM	remaining binding	100%
Nc1ncc(-c2nc(N3CCOCC3)nc(N3CCOCC3)n2)c(C(F)F)n1	binding, competition with immobilised ligand	10 µM	remaining binding	76%
O=c1[nH]c2ccccc2n1C1CCN(Cc2ccc(-c3[nH]c4cc5ncnc5cc4nc3-c3ccccc3)cc2)CC1	cell-free assay	0.5 µM	remaining signal	98%
Cn1cc(-c2cccc(N3CCc4c(sc5c4CC(C)(C)C5)C3=O)c2CO)cc(Nc2ccncn2)c1=O	enzyme activity, inhibitor	1 µM	inhibition	-4%
CC(C)(C)c1cc(C=C(C#N)C#N)cc(Br)c1O	enzyme activity, inhibitor	0.5 µM	remaining activity	96.9%
C#Cc1n[nH]c2c(-c3cn([C@@H](C)c4ccccc4)c(=O)[nH]c3=O)cc(F)cc12	enzyme activity, inhibitor	0.1 µM	inhibition	-4%
